In ChEMBL document CHEMBL3112482, “Nonclassical antifolates, part 5. Benzodiazepine analogs as a new class of DHFR inhibitors: synthesis, antitumor testing and molecular modeling study” (Eur J Med Chem, 2014):

Legend:
Format in all cases: functional
Cancer cell lines [1] = experiment: Ratio of 5-FU LC50 to compound LC50 for human CNS cancer cells
How it was run: (§1)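 Compounds passing the NCI single-dose primary screen were retested across the 60 human tumour cell lines (nine subpanels) over a 5-log dose range. GI50, TGI and LC50 were recorded for each cell line, with 5-fluorouracil run as the reference drug. Subpanel values for compound and 5-FU were then compared.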

[2] = Cytotoxicity against human melanoma cells at 10 uM after 48 hrs; conditions: Melanoma cell
How it was run: (§2)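 Single-dose primary screen in the NCI 60 human tumour cell line panel, run at the NCI facility. The panel covers nine subpanels: leukaemia, non-small cell lung, colon, CNS, melanoma, ovarian, renal, prostate and breast. Read-out was percent growth of treated cells, shown as a mean graph and reported as percent growth inhibition.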

[3] = Growth inhibition of human HCC2998 cells at 10 uM after 48 hrs; conditions: HCC 2998, 48 h, read-out: GI; how it was run: as §2
Cancer cell lines [4] = experiment: Ratio of 5-FU TGI to compound TGI for human colon cancer cells
A549 = experiment: Growth inhibition of human A549 cells at 10 uM after 48 hrs; conditions: A549, 48 h, read-out: GI; how it was run: as §2
KM12 = experiment: Growth inhibition of human KM12 cells at 10 uM after 48 hrs; conditions: KM12, 48 h, read-out: GI; how it was run: as §2
[5] = Cytotoxicity against human leukemia cells at 10 uM after 48 hrs; conditions: Leukemia cell
Leukemia cell [6] = experiment: Ratio of 5-FU LC50 to compound LC50 for human leukemia cells; how it was run: as §1
SK-MEL-5 = experiment: Growth inhibition of human SK-MEL-5 cells at 10 uM after 48 hrs; conditions: SK-MEL-5, 48 h, read-out: GI
How it was run: (§3)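 NCI 60-cell-line disease-oriented human tumor panel, single-dose primary screen at 10 µM. Data given as mean-graph percent growth of treated cells, reported as percent growth inhibition (GI %).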

Cancer cell lines [7] = experiment: Ratio of 5-FU LC50 to compound LC50 for human colon cancer cells; how it was run: as §1
[8] = Cytotoxicity against human non-small cell lung cancer cells at 10 uM after 48 hrs; conditions: Cancer cell lines; how it was run: as §2
Cancer cell lines [9] = experiment: Ratio of 5-FU LC50 to compound LC50 for human prostate cancer cells; how it was run: as §1
Melanoma cell [10] = experiment: Ratio of 5-FU TGI to compound TGI for human melanoma cells
BT-549 = experiment: Growth inhibition of human BT549 cells at 10 uM after 48 hrs; conditions: BT-549, 48 h, read-out: GI; how it was run: as §2
Cancer cell lines [11] = experiment: Ratio of 5-FU GI50 to compound GI50 for human breast cancer cells; how it was run: as §1
NCI-H226 = experiment: Growth inhibition of human NCI-H226 cells at 10 uM after 48 hrs; conditions: NCI-H226, 48 h, read-out: GI; how it was run: as §2
Cancer cell lines [12] = experiment: Ratio of 5-FU GI50 to compound GI50 for human ovarian cancer cells; how it was run: as §1
Cancer cell lines [13] = experiment: Ratio of 5-FU GI50 to compound GI50 for human prostate cancer cells; how it was run: as §1
Cancer cell lines [14] = experiment: Ratio of 5-FU LC50 to compound LC50 for human breast cancer cells; how it was run: as §1
HOP-62 = experiment: Growth inhibition of human HOP62 cells at 10 uM after 48 hrs; conditions: HOP-62, 48 h, read-out: GI; how it was run: as §2
Cancer cell lines [15] = experiment: Ratio of 5-FU LC50 to compound LC50 for human renal cancer cells; how it was run: as §1
786-0 = experiment: Growth inhibition of human 786-0 cells at 10 uM after 48 hrs; conditions: 786-0, 48 h, read-out: GI; how it was run: as §2
Cancer cell lines [16] = experiment: Ratio of 5-FU GI50 to compound GI50 for human colon cancer cells; how it was run: as §1
OVCAR-3 = experiment: Growth inhibition of human OVCAR3 cells at 10 uM after 48 hrs; conditions: OVCAR-3, 48 h, read-out: GI; how it was run: as §2
Melanoma cell [17] = experiment: Ratio of 5-FU LC50 to compound LC50 for human melanoma cells; how it was run: as §1
IGROV-1 = experiment: Growth inhibition of human IGROV1 cells at 10 uM after 48 hrs; conditions: IGROV-1, 48 h, read-out: GI; how it was run: as §2
Melanoma cell [18] = experiment: Ratio of 5-FU GI50 to compound GI50 for human melanoma cells; how it was run: as §1
Cancer cell lines [19] = experiment: Ratio of 5-FU LC50 to compound LC50 for human non-small cell lung cancer cells; how it was run: as §1
HT-29 = experiment: Growth inhibition of human HT-29 cells at 10 uM after 48 hrs; conditions: HT-29, 48 h, read-out: GI; how it was run: as §2
Malme-3M = experiment: Growth inhibition of human MALME-3M cells at 10 uM after 48 hrs; conditions: read-out: GI; how it was run: as §2
Cancer cell lines [20] = experiment: Ratio of 5-FU TGI to compound TGI for human non-small cell lung cancer cells
Leukemia cell [21] = experiment: Ratio of 5-FU GI50 to compound GI50 for human leukemia cells; how it was run: as §1
U-251 = experiment: Growth inhibition of human U251 cells at 10 uM after 48 hrs; conditions: U-251, 48 h, read-out: GI; how it was run: as §3
[22] = Growth inhibition of human HOP92 cells at 10 uM after 48 hrs; conditions: HOP-92, 48 h, read-out: GI; how it was run: as §2
ACHN = experiment: Growth inhibition of human ACHN cells at 10 uM after 48 hrs; conditions: read-out: GI; how it was run: as §2
UACC-62 = experiment: Growth inhibition of human UACC62 cells at 10 uM after 48 hrs; conditions: UACC-62, 48 h, read-out: GI; how it was run: as §3
HCT-15 = experiment: Growth inhibition of human HCT15 cells at 10 uM after 48 hrs; conditions: HCT-15, 48 h, read-out: GI; how it was run: as §2
SN12C = experiment: Growth inhibition of human SN12C cells at 10 uM after 48 hrs; conditions: read-out: GI; how it was run: as §3
Cancer cell lines [23] = experiment: Ratio of 5-FU TGI to compound TGI for human renal cancer cells
[24] = read-out: LC50 (the source's name)

COc1cc(/C=C2\CCCc3c2nc(C)nc3-c2cc(OC)c(OC)c(OC)c2)cc(OC)c1OC
RatioLC50 (Cancer cell lines [1]): 15
GI50 [2]: 1.4 µM
TGI [2]: 3.1 µM
CC50 [2, 24]: > 100 µM
inhibition of growth at 10 µM [3]: 88.1%
Ratio (Cancer cell lines [4]): 15
inhibition of growth at 10 µM (A549): 83.8%
inhibition of growth at 10 µM (KM12): 97.1%
GI50 [5]: 1.1 µM
LC50 [5]: > 100 µM
TGI [5]: 62.5 µM
RatioLC50 (Leukemia cell [6]): 15
inhibition of growth at 10 µM (SK-MEL-5): 80.9%
RatioLC50 (Cancer cell lines [7]): 15
GI50 [8]: 2.7 µM
TGI [8]: > 100 µM
CC50 [8, 24]: > 100 µM
RatioLC50 (Cancer cell lines [9]): 15
Ratio (Melanoma cell [10]): 15
inhibition of growth at 10 µM (BT-549): 97.1%
RatioGI50 (Cancer cell lines [11]): 15
inhibition of growth at 10 µM (NCI-H226): 62.4%
RatioGI50 (Cancer cell lines [12]): 15
RatioGI50 (Cancer cell lines [13]): 15
RatioLC50 (Cancer cell lines [14]): 15
inhibition of growth at 10 µM (HOP-62): 78%
RatioLC50 (Cancer cell lines [15]): 15
inhibition of growth at 10 µM (786-0): 82%
RatioGI50 (Cancer cell lines [16]): 15
inhibition of growth at 10 µM (OVCAR-3): 72%
RatioLC50 (Melanoma cell [17]): 15
inhibition of growth at 10 µM (IGROV-1): 69.3%
RatioGI50 (Melanoma cell [18]): 15
RatioLC50 (Cancer cell lines [19]): 15
inhibition of growth at 10 µM (HT-29): 92.1%
inhibition of growth at 10 µM (Malme-3M): 69.8%
Ratio (Cancer cell lines [20]): 15
RatioGI50 (Leukemia cell [21]): 15
inhibition of growth at 10 µM (U-251): 90.2%
inhibition of growth at 10 µM [22]: < 30%
inhibition of growth at 10 µM (ACHN): 87.5%
inhibition of growth at 10 µM (UACC-62): 91%
inhibition of growth at 10 µM (HCT-15): 95.8%
inhibition of growth at 10 µM (SN12C): 89.2%
Ratio (Cancer cell lines [23]): 15
